Activity calls are given as the source filed them. The rule behind the calls is not given here.
Tests used:
Assay type in all cases: functional, organism-based
Plasmodium falciparum [1] = experiment: Antimalarial activity against chloroquine-sensitive Plasmodium falciparum T996
Plasmodium falciparum [2] = experiment: Antimalarial activity against chloroquine-resistant Plasmodium falciparum 34-1/E
Plasmodium falciparum [3] = experiment: Antimalarial activity against chloroquine-resistant Plasmodium falciparum RSA11
Plasmodium falciparum [4] = experiment: Antimalarial activity against chloroquine-sensitive Plasmodium falciparum 106/1
Plasmodium falciparum [5] = experiment: Antimalarial activity against chloroquine-resistant Plasmodium falciparum 7G8-mdr7G8
Plasmodium falciparum [6] = experiment: Antimalarial activity against chloroquine-resistant Plasmodium falciparum K1
Plasmodium falciparum [7] = experiment: Antimalarial activity against chloroquine-sensitive Plasmodium falciparum 3D7
Plasmodium falciparum [8] = experiment: Reduction of [3H]dihydroartemisinin uptake in chloroquine-sensitive Plasmodium falciparum 3D7 infected erythrocytes after 90 min
In short: (§1)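 Trophozoite-stage parasitized erythrocytes (5% parasitemia, 1.5% hematocrit) added to microtubes holding unlabeled antimalarial plus radiolabeled drug ([3H]DHA 1.4 Ci/mmol or [3H]CQ 50.4 Ci/mmol); 37°C, 90 min. Cells spun through silicon oil, radioactivity by liquid scintillation. Uptake as percent of control parasitized erythrocytes after subtracting uninfected-erythrocyte uptake; at least two experiments, each in triplicate.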

Plasmodium falciparum [9] = experiment: Reduction of [3H]dihydroartemisinin uptake in chloroquine-resistant Plasmodium falciparum K1 infected erythrocytes after 90 min
In short: (§2)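 [3H]dihydroartemisinin (1.4 Ci/mmol) uptake into trophozoite-infected erythrocytes (5% parasitemia, 1.5% hematocrit), with unlabeled antimalarial added at the start, 90 min at 37°C. Cells spun through silicone oil, radioactivity counted by liquid scintillation. Uptake given as percent of untreated infected-cell control after subtracting uptake in uninfected erythrocytes. At least two experiments, each in triplicate.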

Plasmodium falciparum [10] = experiment: Antimalarial activity against chloroquine-sensitive Plasmodium falciparum FC27
Plasmodium falciparum [11] = experiment: Reduction of [3H]dihydroartemisinin uptake in chloroquine-resistant Plasmodium falciparum RSA11 infected erythrocytes after 90 min; in short: as §2
Plasmodium falciparum [12] = experiment: Reduction of [3H]dihydroartemisinin uptake in chloroquine-sensitive Plasmodium falciparum FC27 infected erythrocytes after 90 min; in short: as §1
Plasmodium falciparum [13] = experiment: Reduction of [3H]chloroquine uptake in chloroquine-sensitive Plasmodium falciparum FC27 infected erythrocytes after 90 min; in short: as §1
Plasmodium falciparum [14] = experiment: Reduction of [3H]chloroquine uptake in chloroquine-sensitive Plasmodium falciparum 3D7 infected erythrocytes after 90 min; in short: as §1
Plasmodium falciparum [15] = experiment: Reduction of [3H]chloroquine uptake in chloroquine-resistant Plasmodium falciparum RSA11 infected erythrocytes after 90 min
In short: as §2, with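 “[3H]chloroquine (50.4” for “[3H]dihydroartemisinin (1.4”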

Compound	IC50 (Plasmodium falciparum [1])	IC50 (Plasmodium falciparum [2])	IC50 (Plasmodium falciparum [3])	IC50 (Plasmodium falciparum [4])	IC50 (Plasmodium falciparum [5])	IC50 (Plasmodium falciparum [6])	IC50 (Plasmodium falciparum [7])	Activity (Plasmodium falciparum [8])	Activity (Plasmodium falciparum [9])	IC50 (Plasmodium falciparum [10])	Activity (Plasmodium falciparum [11])	Activity (Plasmodium falciparum [12])	Activity (Plasmodium falciparum [13])	Activity (Plasmodium falciparum [14])	Activity (Plasmodium falciparum [15])	Activity (Plasmodium falciparum [15]; K1)
CCN(CC)Cc1cc(Nc2ccnc3cc(Cl)ccc23)ccc1O	14.8 nM	17.2 nM	26.7 nM	17.5 nM	32.7 nM	22.4 nM	18.4 nM	Active	Active	6.68 nM	Active	Active				
CO[C@H]1O[C@@H]2O[C@@]3(C)CC[C@H]4[C@H](C)CC[C@@H]([C@H]1C)[C@@]24OO3								Active	Active		Active	Active	Active	Active	Active	Active
OC(c1cc(C(F)(F)F)nc2c(C(F)(F)F)cccc12)C1CCCCN1 (configuration not stated)								Active	Active		Active	Active	Active	Active	Active	Active
Clc1ccc2c(N3CCN(CCCN4CCN(c5ccnc6cc(Cl)ccc56)CC4)CC3)ccnc2c1 [PIPERAQUINE]	19.9 nM	16.4 nM		22.2 nM			36.9 nM	Active	Active	29.6 nM	Active	Active	Active	Active	Active	Active
CCN(CC)CCCC(C)Nc1ccnc2cc(Cl)ccc12 (configuration not stated)								Active	Active		Active	Active	Active	Active	Active	Active
C[C@H]1[C@@H](O)O[C@@H]2O[C@@]3(C)CC[C@H]4[C@H](C)CC[C@@H]1[C@@]24OO3								Active	Active		Active	Active	Active	Active	Active	Active

From ChEMBL document CHEMBL1143854 (Antimicrob Agents Chemother, 2007)
